# Results reported in ChEMBL document CHEMBL1142492 (J Med Chem, 2008).
# How the values were obtained:
# [1] = system: Proto-oncogene tyrosine-protein kinase receptor Ret (Homo sapiens), P07949 [V804M]; test: Inhibition of RET V804M mutant at 3 uM
# [2] = biological target: Serine/threonine-protein kinase 10 (Homo sapiens) (UniProt O94804); test: Inhibition of LOK at 3 uM
# [3] = biological target: Mitogen-activated protein kinase kinase kinase 11 (Homo sapiens) (UniProt Q16584); test: Inhibition of MLK3 at 3 uM
# [4] = biological target: Dual specificity mitogen-activated protein kinase kinase 3 (Homo sapiens) (UniProt P46734); test: Inhibition of MEK3 at 3 uM
# [5] = biological target: Estrogen receptor (Homo sapiens) (UniProt P03372); test: Inhibition of human ERalpha at 3 uM
# Method in brief: (§1)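 Counter-screen binding/enzyme panel at single 3 μM, n=2; results as percent inhibition. Species per target as listed (rat NMDA, GABAA sites; human receptors, transporters; rabbit ACE).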
# [6] = biological target: cAMP-dependent protein kinase catalytic subunit PRKX (Homo sapiens) (UniProt P51817); test: Inhibition of PRKX at 3 uM
# Chain of cAMP-dependent protein kinase catalytic subunit PRKX (Homo sapiens) (P51817 whole entry): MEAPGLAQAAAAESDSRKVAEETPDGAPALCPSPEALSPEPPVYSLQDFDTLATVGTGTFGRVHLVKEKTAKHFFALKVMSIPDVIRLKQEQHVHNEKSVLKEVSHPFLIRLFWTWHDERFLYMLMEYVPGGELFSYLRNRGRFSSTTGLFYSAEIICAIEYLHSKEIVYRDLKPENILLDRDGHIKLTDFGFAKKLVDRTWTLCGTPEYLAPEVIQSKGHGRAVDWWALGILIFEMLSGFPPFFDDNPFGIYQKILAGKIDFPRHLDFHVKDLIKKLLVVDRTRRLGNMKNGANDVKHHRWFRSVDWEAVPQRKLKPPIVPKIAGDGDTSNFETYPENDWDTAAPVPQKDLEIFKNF
# [7] = biological target: Receptor tyrosine-protein kinase erbB-2 (Homo sapiens) (UniProt P04626); test: Inhibition of ERBB2 at 3 uM
# Method in brief: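 Single-concentration kinase panel scoring: each value is the percentage of enzyme activity remaining relative to a DMSO-only control. An activity statistically indistinct from DMSO control was scored "no hit".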
# [8] = biological target: Vascular endothelial growth factor receptor 2 (Homo sapiens) (UniProt P35968); test: Inhibition of VEGFR2 at 3 uM
# [9] = biological target: Cyclin-dependent kinase 17 (Homo sapiens) (UniProt Q00537); test: Inhibition of PCTK2 at 3 uM
# [10] = biological target: RAC-alpha serine/threonine-protein kinase (Homo sapiens, UniProt P31749); test: Inhibition of AKT1 after 55 mins
# [11] = biological target: Dual specificity protein kinase CLK4 (Homo sapiens) (UniProt Q9HAZ1); test: Inhibition of CLK4 at 3 uM
# [12] = biological target: Serine/threonine-protein kinase 24 (Homo sapiens) (UniProt Q9Y6E0); test: Inhibition of MST3 at 3 uM
# Chain of Serine/threonine-protein kinase 24 (Homo sapiens) (Q9Y6E0 whole entry, looked up): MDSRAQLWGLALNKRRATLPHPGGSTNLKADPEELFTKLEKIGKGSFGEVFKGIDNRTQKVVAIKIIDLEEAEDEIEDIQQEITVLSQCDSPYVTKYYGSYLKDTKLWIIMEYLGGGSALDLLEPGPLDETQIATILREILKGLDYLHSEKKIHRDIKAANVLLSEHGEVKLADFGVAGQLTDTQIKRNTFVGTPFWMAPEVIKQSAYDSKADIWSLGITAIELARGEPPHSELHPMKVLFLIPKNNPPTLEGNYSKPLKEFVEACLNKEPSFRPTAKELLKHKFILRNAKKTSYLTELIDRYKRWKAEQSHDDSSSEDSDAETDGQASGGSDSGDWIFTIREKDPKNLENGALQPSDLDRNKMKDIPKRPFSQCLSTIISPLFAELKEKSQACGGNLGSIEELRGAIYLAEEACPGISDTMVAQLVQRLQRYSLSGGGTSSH
# [13] = biological target: cAMP-dependent protein kinase catalytic subunit beta (Homo sapiens) (UniProt P22694); test: Inhibition of PKAC-beta at 3 uM
# [14] = biological target: Inhibitor of nuclear factor kappa-B kinase subunit alpha (Homo sapiens) (UniProt O15111); test: Inhibition of IKK-alpha at 3 uM
# [15] = biological target: Proto-oncogene tyrosine-protein kinase Src (Homo sapiens) (UniProt P12931); test: Inhibition of SRC at 3 uM
# [16] = biological target: Calcium/calmodulin-dependent protein kinase type II subunit alpha (Homo sapiens) (UniProt Q9UQM7); test: Inhibition of CAMK2A at 3 uM
# [17] = biological target: Dual specificity protein kinase TTK (Homo sapiens) (UniProt P33981); test: Inhibition of TTK at 3 uM
# Chain of Dual specificity protein kinase TTK (Homo sapiens) (P33981 whole entry): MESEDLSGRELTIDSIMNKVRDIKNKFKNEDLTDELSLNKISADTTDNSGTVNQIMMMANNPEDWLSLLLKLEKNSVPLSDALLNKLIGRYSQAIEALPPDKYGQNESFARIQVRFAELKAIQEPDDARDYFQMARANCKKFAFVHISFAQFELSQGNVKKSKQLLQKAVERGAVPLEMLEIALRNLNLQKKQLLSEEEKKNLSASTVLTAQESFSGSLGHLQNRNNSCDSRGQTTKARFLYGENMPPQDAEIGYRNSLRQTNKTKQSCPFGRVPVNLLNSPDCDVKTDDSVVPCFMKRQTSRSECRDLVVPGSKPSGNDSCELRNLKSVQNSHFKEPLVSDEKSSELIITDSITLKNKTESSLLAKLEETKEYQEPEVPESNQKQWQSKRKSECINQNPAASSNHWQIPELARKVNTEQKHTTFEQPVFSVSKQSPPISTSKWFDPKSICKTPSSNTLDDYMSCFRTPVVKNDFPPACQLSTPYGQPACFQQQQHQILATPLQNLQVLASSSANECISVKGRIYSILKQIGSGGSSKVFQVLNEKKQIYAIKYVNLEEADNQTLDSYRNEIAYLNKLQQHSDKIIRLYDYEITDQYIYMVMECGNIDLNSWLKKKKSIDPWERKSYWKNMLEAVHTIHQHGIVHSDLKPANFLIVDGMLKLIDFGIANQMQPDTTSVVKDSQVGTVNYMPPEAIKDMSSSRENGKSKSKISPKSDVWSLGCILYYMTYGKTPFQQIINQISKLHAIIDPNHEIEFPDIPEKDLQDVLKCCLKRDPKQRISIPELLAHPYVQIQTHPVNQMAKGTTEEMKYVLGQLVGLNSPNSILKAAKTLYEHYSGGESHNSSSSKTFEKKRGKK
# [18] = biological target: Atypical kinase COQ8B, mitochondrial (Homo sapiens) (UniProt Q96D53); test: Inhibition of ADCK4 at 3 uM
# [19] = biological target: SRSF protein kinase 2 (Homo sapiens) (UniProt P78362); test: Inhibition of SRPK2 at 3 uM
# [20] = biological target: Serine/threonine-protein kinase SIK2 (Homo sapiens) (UniProt Q9H0K1); test: Inhibition of SNF1LK2 at 3 uM
# Chain of Serine/threonine-protein kinase SIK2 (Homo sapiens) (Q9H0K1 whole entry, looked up): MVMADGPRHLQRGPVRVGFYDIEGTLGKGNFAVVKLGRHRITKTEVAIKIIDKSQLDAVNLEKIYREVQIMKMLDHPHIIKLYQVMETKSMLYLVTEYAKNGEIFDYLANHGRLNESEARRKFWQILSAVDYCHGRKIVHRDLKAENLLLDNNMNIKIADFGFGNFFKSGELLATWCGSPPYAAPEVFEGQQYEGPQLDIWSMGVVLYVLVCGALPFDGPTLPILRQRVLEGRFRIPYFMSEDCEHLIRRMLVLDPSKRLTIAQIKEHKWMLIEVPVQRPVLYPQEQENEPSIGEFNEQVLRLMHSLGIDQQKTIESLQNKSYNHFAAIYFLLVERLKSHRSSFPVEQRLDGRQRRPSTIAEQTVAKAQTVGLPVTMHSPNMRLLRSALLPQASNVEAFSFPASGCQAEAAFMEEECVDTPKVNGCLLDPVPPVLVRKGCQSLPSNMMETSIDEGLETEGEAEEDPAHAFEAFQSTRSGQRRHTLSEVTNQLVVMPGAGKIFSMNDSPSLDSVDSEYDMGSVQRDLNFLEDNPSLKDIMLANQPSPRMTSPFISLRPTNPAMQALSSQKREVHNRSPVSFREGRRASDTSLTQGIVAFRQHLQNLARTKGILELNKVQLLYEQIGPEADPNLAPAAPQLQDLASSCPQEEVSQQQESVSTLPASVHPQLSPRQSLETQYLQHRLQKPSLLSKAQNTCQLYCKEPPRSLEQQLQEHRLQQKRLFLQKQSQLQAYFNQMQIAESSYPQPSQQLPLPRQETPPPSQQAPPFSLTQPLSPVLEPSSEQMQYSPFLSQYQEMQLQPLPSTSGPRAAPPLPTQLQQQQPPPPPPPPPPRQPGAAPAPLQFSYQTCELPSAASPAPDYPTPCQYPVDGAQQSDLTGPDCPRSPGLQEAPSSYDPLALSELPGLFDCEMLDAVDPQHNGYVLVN
# [21] = biological target: Cyclin-dependent kinase 11A (Homo sapiens) (UniProt Q9UQ88); test: Inhibition of CDC2L2 at 3 uM
# [22] = biological target: D(4) dopamine receptor (Homo sapiens) (UniProt P21917); test: Inhibition of human dopamine D4 receptor at 3 uM; method in brief: as §1
# Chain of D(4) dopamine receptor (Homo sapiens) (P21917 whole entry): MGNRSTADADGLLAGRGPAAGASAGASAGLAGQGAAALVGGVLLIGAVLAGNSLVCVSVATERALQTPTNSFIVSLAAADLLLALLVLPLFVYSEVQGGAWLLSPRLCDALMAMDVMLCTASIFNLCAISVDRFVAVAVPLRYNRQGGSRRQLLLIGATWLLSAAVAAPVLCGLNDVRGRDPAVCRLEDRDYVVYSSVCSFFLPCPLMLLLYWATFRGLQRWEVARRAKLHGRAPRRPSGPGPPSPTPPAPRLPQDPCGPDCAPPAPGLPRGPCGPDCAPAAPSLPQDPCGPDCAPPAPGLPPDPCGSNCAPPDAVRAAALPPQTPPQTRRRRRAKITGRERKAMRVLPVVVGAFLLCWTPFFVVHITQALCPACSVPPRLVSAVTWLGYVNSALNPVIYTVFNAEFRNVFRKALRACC
# [23] = biological target: D(3) dopamine receptor (Homo sapiens) (UniProt P35462); test: Inhibition of human dopamine D3 receptor at 3 uM; method in brief: as §1
# [24] = biological target: Serine/threonine-protein kinase Nek9 (Homo sapiens) (UniProt Q8TD19); test: Inhibition of NEK9 at 3 uM
# [25] = biological target: Histamine H3 receptor (Homo sapiens) (UniProt Q9Y5N1); test: Inhibition of human histamine H3 receptor at 3 uM; method in brief: as §1
# [26] = biological target: Serine/threonine-protein kinase TNNI3K (Homo sapiens) (UniProt Q59H18); test: Inhibition of TNNI3K at 3 uM
# [27] = system: Mast/stem cell growth factor receptor Kit (Homo sapiens), P10721 [V559D,V654A]; test: Inhibition of KIT V559D,V654A mutant at 3 uM
# [28] = biological target: Cyclin-dependent kinase-like 2 (Homo sapiens) (UniProt Q92772); test: Inhibition of CDKL2 at 3 uM
# [29] = biological target: Serine/threonine-protein kinase ULK3 (Homo sapiens) (UniProt Q6PHR2); test: Inhibition of ULK3 at 3 uM
# Chain of Serine/threonine-protein kinase ULK3 (Homo sapiens) (Q6PHR2 whole entry): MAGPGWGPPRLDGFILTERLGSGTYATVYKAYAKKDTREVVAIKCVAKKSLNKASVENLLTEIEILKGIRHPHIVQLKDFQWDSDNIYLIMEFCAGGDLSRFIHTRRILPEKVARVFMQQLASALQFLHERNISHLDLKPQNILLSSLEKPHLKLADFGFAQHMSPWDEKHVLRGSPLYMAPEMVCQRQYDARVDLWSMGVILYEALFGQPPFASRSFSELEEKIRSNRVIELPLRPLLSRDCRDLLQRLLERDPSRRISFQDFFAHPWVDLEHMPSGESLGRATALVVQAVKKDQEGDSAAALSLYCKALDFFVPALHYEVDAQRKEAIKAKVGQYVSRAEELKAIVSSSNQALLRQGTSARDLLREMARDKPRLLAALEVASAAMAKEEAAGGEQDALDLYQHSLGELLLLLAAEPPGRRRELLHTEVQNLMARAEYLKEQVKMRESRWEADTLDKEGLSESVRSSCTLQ
# [30] = biological target: Sodium-dependent serotonin transporter (Homo sapiens) (UniProt P31645); test: Inhibition of human SERT at 3 uM
# [31] = species: Rattus norvegicus; conditions: 3 uM
# [32] = biological target: Alpha-1D adrenergic receptor (Homo sapiens) (UniProt P25100); test: Inhibition of human adrenergic Alpha-1D receptor at 3 uM; method in brief: as §1
# [33] = species: Rattus norvegicus; conditions: 3 uM; remark: listed apart in the source
# [34] = biological target: Serine/threonine-protein kinase 32B (Homo sapiens) (UniProt Q9NY57); test: Inhibition of YANK2 at 3 uM
# [35] = biological target: Mitogen-activated protein kinase 11 (Homo sapiens) (UniProt Q15759); test: Inhibition of p38-beta at 3 uM
# [36] = biological target: Platelet-activating factor receptor (Homo sapiens) (UniProt P25105); test: Inhibition of human PAF at 3 uM
# [37] = biological target: Muscarinic acetylcholine receptor M2 (Homo sapiens) (UniProt P08172); test: Inhibition of human muscarinic M2 receptor at 3 uM; method in brief: as §1
# [38] = biological target: Activin receptor type-2B (Homo sapiens) (UniProt Q13705); test: Inhibition of ACVR2B at 3 uM
# [39] = Volume of distribution in Sprague-Dawley rat at 1 mg/kg, iv; conditions: in vivo
# [40] = biological target: Maternal embryonic leucine zipper kinase (Homo sapiens) (UniProt Q14680); test: Inhibition of MELK at 3 uM
# [41] = biological target: Serine/threonine-protein kinase tousled-like 1 (Homo sapiens) (UniProt Q9UKI8); test: Inhibition of TLK1 at 3 uM
# [42] = biological target: Myosin light chain kinase, smooth muscle (Homo sapiens) (UniProt Q15746); test: Inhibition of MYLK at 3 uM
# [43] = biological target: Serine/threonine-protein kinase RIO1 (Homo sapiens) (UniProt Q9BRS2); test: Inhibition of RIOK1 at 3 uM
# [44] = species: Sus scrofa; conditions: 25 uM
# [45] = biological target: ALK tyrosine kinase receptor (Homo sapiens) (UniProt Q9UM73); test: Inhibition of ALK at 3 uM
# Chain of ALK tyrosine kinase receptor (Homo sapiens) (Q9UM73 19-1620 limits assumed): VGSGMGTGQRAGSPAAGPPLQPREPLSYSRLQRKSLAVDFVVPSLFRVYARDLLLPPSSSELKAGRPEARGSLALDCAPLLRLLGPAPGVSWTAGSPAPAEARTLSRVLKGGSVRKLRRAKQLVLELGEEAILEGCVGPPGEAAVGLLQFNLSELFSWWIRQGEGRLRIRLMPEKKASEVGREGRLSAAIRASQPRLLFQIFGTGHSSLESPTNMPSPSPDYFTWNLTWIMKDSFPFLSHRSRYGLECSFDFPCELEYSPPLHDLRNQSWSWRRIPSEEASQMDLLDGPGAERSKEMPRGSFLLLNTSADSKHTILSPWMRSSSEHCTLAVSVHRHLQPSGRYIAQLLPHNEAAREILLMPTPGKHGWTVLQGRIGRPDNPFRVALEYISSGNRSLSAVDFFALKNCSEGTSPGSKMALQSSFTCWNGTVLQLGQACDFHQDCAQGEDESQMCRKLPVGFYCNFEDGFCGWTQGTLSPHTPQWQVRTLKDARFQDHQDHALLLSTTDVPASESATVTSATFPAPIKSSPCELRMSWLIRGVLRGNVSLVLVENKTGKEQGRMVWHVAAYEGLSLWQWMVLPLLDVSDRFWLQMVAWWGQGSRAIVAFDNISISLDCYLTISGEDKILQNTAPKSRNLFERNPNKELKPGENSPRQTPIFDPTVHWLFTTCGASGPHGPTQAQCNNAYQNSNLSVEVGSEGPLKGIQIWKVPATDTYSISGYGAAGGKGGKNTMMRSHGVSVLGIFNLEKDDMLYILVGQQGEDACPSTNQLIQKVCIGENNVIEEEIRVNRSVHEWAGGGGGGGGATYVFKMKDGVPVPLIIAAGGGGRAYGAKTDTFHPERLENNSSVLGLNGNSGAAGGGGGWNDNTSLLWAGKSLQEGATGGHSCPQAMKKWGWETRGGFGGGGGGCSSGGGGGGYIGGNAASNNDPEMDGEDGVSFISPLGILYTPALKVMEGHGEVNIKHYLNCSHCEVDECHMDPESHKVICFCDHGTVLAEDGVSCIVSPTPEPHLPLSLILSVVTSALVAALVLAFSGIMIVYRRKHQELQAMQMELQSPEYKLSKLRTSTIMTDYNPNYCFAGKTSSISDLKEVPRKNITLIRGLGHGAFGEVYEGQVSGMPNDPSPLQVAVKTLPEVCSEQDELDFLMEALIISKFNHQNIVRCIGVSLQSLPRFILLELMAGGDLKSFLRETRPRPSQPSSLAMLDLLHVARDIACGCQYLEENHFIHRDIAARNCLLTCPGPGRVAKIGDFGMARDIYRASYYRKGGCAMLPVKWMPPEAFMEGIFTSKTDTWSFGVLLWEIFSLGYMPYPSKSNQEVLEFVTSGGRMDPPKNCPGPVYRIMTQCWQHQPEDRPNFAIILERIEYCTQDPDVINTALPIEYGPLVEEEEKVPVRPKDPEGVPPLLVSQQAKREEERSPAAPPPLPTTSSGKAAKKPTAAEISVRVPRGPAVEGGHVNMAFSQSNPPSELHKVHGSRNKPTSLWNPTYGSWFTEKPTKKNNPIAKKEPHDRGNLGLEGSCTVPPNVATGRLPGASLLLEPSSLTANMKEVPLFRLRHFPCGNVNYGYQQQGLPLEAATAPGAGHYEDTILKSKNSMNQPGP
# [46] = biological target: Cyclin-dependent kinase 14 (Homo sapiens) (UniProt O94921); test: Inhibition of PFTK1 at 3 uM
compound,measurement,setting,value
CN(C)CCOc1cc(-c2cn[nH]c2)ccc1NC(=O)C1COc2ccccc2O1 (stereo unspecified) [SR-3677],inhibition,[1],< 10%
same,inhibition,[2],< 10%
same,inhibition,[3],< 10%
same,inhibition,[4],< 10%
same,inhibition,[5],-2%
same,inhibition,[6],< 10%
same,inhibition,[7],< 10%
same,inhibition,[8],< 10%
same,inhibition,[9],< 10%
same,IC50,[10],7.49 µM
same,inhibition,[11],90%
same,inhibition,[12],< 10%
same,inhibition,[13],< 10%
same,inhibition,[14],< 10%
same,inhibition,[15],< 10%
same,inhibition,[16],< 10%
same,inhibition,[17],< 10%
same,inhibition,[18],< 10%
same,inhibition,[19],< 10%
same,inhibition,[20],< 10%
same,inhibition,[21],< 10%
same,inhibition,[22],-2%
same,inhibition,[23],15%
same,inhibition,[24],< 10%
same,inhibition,[25],-2%
same,inhibition,[26],< 10%
same,inhibition,[27],< 10%
same,inhibition,[28],< 10%
same,inhibition,[29],< 10%
same,inhibition,[30],3%
same,inhibition,[31],-4%
same,inhibition,[32],43%
same,inhibition,[33],17%
same,inhibition,[34],< 10%
same,inhibition,[35],< 10%
same,inhibition,[36],-4%
same,inhibition,[37],4%
same,inhibition,[38],< 10%
same,Vd,[39],3 L/kg
same,inhibition,[40],< 10%
same,inhibition,[41],< 10%
same,inhibition,[42],< 10%
same,inhibition,[43],< 10%
same,inhibition,[44],90%
same,inhibition,[45],< 10%
same,inhibition,[46],< 10%
